Legend:
[1] = molecular target: T1, N-acylethanolamine-hydrolyzing acid amidase (Homo sapiens, UniProt Q02083); test: Inhibition of activated human NAAA using fluorogenic PAMCA and N-4-methylcoumarin as substrate incubated for 90 mins by fluorescence based assay
T1 sequence (Q02083 whole entry): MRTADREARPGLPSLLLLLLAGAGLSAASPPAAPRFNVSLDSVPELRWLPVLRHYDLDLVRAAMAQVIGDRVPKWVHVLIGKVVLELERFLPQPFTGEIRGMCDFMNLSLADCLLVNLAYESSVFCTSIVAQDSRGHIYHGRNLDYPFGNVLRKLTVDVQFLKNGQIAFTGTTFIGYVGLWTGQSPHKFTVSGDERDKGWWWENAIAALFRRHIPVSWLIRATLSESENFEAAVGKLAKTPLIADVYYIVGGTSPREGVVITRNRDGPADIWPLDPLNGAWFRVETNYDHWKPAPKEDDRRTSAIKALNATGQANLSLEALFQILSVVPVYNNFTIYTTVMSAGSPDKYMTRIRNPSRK
How it was run: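 Purified activated hNAAA (final 0.25 µg/mL) in 100 mM citrate-phosphate pH 4.5, 3 mM DTT, 0.1% Triton X-100, 0.05% BSA, 150 mM NaCl; compound in DMSO preincubated 90 min at room temperature. PAMCA added (final 5 µM), reaction at 37 °C for 90 min, fluorescence ex 360/em 460 nm read every 10 min. RFU converted to AMC via AMC standard curve. IC50 from eight concentrations, triplicate.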

[2] = molecular target: T2, N-acylethanolamine-hydrolyzing acid amidase (Homo sapiens) (UniProt Q02083); test: Irreversible inhibition of activated human NAAA assessed as ratio of Kinact/Ki using fluorogenic PAMCA and N-4-methylcoumarin as substrate
T2 sequence (whole entry): T1 sequence (Q02083 whole entry)

[3] = Half life in human liver microsomes at 1 uM in presence of NADPH by LC-MS/MS
[4] = Half life in rat liver microsomes at 1 uM in presence of NADPH by LC-MS/MS
[5] = molecular target: T3, Fatty-acid amide hydrolase 1 (Homo sapiens, UniProt O00519); test: Inhibition of recombinant human FAAH expressed in Escherichia coli using fluorogenic AAMCA as substrate by fluorimetric assay
T3 sequence (O00519 whole entry): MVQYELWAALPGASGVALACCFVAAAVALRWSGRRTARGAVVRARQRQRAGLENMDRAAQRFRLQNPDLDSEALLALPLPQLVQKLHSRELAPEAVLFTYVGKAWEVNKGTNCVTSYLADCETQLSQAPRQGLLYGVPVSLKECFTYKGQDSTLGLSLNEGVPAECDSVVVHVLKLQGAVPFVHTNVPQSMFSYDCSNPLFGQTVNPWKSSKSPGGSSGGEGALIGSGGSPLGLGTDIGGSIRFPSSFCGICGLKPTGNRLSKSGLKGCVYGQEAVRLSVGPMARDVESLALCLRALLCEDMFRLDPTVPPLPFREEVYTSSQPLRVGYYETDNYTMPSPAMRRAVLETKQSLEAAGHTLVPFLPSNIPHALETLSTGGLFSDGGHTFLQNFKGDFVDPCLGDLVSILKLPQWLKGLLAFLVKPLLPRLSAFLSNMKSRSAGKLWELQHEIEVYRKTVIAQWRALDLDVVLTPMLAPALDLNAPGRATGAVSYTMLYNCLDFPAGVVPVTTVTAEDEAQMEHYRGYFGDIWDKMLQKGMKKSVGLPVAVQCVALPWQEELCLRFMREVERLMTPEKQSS
How it was run: (§1)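 Human recombinant FAAH expressed in E. coli and purified; fluorometric assay with arachidonoyl 7-amino-4-methylcoumarin amide (AAMCA) as substrate; IC50 by curve fitting, or percent inhibition at 1 µM.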

[6] = molecular target: T4, Monoglyceride lipase (Homo sapiens) (UniProt Q99685); test: Inhibition of recombinant human hexaHis-tagged MGL expressed in Escherichia coli BL21 (DE3) at 1 uM using fluorogenic AHMMCE as substrate preincubated for 1 hr followed by substrate addition by fluorimetric assay relative to control
T4 sequence (whole entry): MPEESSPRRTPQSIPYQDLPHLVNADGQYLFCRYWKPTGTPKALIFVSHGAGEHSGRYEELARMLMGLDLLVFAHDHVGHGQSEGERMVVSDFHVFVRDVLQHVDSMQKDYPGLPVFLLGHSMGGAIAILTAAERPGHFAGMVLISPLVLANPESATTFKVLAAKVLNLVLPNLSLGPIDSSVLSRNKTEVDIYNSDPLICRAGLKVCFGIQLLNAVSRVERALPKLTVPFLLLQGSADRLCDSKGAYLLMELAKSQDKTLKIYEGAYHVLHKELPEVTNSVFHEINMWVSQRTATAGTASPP
How it was run: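 Human recombinant MGL expressed in E. coli and purified; fluorometric assay using arachidonoyl 7-hydroxy-6-methoxy-4-methylcoumarin ester (AHMMCE) as substrate; IC50 by curve fitting, or percent inhibition at 1 µM.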

[7] = Half life in human plasma by HPLC analysis
[8] = Half life in rat plasma by HPLC analysis
[9] = Half life in artificial gastric fluid by HPLC analysis; assay type: physicochemical
How it was run: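 Compound at 200 μM incubated in artificial gastric juice; reaction quenched with acetonitrile and samples analysed by HPLC to estimate half-life (min).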

[10] = molecular target: T5, Fatty-acid amide hydrolase 1 (Homo sapiens) (UniProt O00519); test: Inhibition of recombinant human FAAH expressed in Escherichia coli at 1 uM using fluorogenic AAMCA as substrate by fluorimetric assay relative to control; how it was run: as §1
T5 sequence (whole entry): T3 sequence (O00519 whole entry)

Homo sapiens [11] = organism: Homo sapiens; test: Selectivity index, ratio of IC50 for recombinant human FAAH expressed in Escherichia coli using fluorogenic AAMCA as substrate by fluorimetric assay to IC50 human NAAA using fluorogenic PAMCA and N-4-methylcoumarin as substrate incubated for 90 mins by fluorescence based assay
Homo sapiens [12] = organism: Homo sapiens; test: Selectivity index, ratio of IC50 for human hexaHis-tagged MGL expressed in Escherichia coli BL21 (DE3) using fluorogenic AHMMCE as substrate preincubated for 1 hr followed by substrate addition by fluorimetric assay to IC50 human NAAA using fluorogenic PAMCA and N-4-methylcoumarin as substrate incubated for 90 mins by fluorescence based assay
Homo sapiens [13] = organism: Homo sapiens; test: Selectivity index, ratio of IC50 for human Cathepsin K using […] as substrate preincubated with enzyme for 90 mins followed by substrate addition by fluorimetry analysis to IC50 human NAAA using fluorogenic PAMCA and N-4-methylcoumarin as substrate incubated for 90 mins by fluorescence based assay
Homo sapiens [14] = organism: Homo sapiens; test: Selectivity index, ratio of IC50 for full length human ABHD6 using AHMMCE as substrate preincubated for 1 hr followed by substrate addition by fluorimetric assay to IC50 human NAAA using fluorogenic PAMCA and N-4-methylcoumarin as substrate incubated for 90 mins by fluorescence based assay
[15] = molecular target: T1, N-acylethanolamine-hydrolyzing acid amidase; test: Inhibition of NAAA (unknown origin)

COc1ncccc1-c1ccc(COC2CN(C#N)C2)cc1
IC50 [1]: 5.8 nM

Cc1ccc(-c2ccc(COC3CN(C#N)C3)cc2)cc1
IC50 [1]: 0.46 nM | Ratio [2]: 2.24 ×10⁶ /M/s

N#CN1CC(OCc2ccc(-c3ccc(C(F)(F)F)cc3)cc2)C1
IC50 [1]: 1.6 nM | Ratio [2]: 2.74 ×10⁶ /M/s | half-life at 1 µM ([3]; liver microsomes): 6.8 min | half-life at 1 µM ([4]; liver microsomes): 8.9 min

COc1cccc(-c2ccc(COC3(c4ccccc4)CN(C#N)C3)cc2)c1
IC50 [1]: 9.1 nM | IC50 [5]: 61 nM | inhibition [6]: 19.5% | half-life at 1 µM ([3]; microsomes): 15.3 min | half-life at 1 µM ([4]; microsomes): 14.5 min

CN(Cc1ccc(-c2ccccc2)cc1)C1CN(C#N)C1
IC50 [1]: 20.8 nM | half-life at 1 µM ([3]; liver microsomes): 11.3 min

Cn1nccc1-c1ccc(C(OC2CN(C#N)C2)c2ccccc2)cc1 (stereo unspecified)
IC50 [1]: 74.7 nM

N#CN1CC(OCc2ccc(-c3cccnc3)cc2)C1
IC50 [1]: 12 nM

COc1ccc(-c2ccc3c(c2)CN(C2CN(C#N)C2)C3)cc1F
IC50 [1]: 1.6 nM | half-life at 1 µM ([3]; microsomes): 14.7 min | half-life at 1 µM ([4]; microsomes): 4.4 min

N#CN1CC[C@H](OCc2ccc(-c3ccccc3)cc2)C1
IC50 [1]: 315 nM

COc1cccc(-c2ccc(COC3CN(C#N)C3)cc2)c1
IC50 [1]: 0.89 nM | Ratio [2]: 3.05 ×10⁶ /M/s | half-life [7]: 204 min | half-life [8]: 189 min | half-life [9]: 450 min | half-life at 1 µM ([3]; microsomes): 11.2 min | half-life at 1 µM ([4]; microsomes): 10 min

N#Cc1ccccc1-c1cc(Oc2ccccc2)ccc1COC1CN(C#N)C1
IC50 [1]: 6.6 nM

COc1cccc(-c2ccc(C(=O)NC3(C)CN(C#N)C3)cc2)c1
IC50 [1]: 1.58 nM | inhibition [10]: 23% | inhibition [6]: 11% | half-life [7]: 902 min

N#CN1CC(OCc2ccc(-c3cccc(OCc4ccccc4)c3)cc2)C1
IC50 [1]: 1.4 nM

COc1cccc(-c2ccc(COC3CN(C#N)C3)c(C(F)(F)F)c2)c1
IC50 [1]: 0.85 nM | Ratio [2]: 1.4 ×10⁶ /M/s

COc1cccc(-c2ccc(C(=O)N3CCC34CN(C#N)C4)cc2)c1
IC50 [1]: 6.5 nM | inhibition [10]: 6% | inhibition [6]: 4% | half-life [7]: 458 min | Ratio IC50 (Homo sapiens [11]): > 100 | Ratio IC50 (Homo sapiens [12]): > 100 | Ratio IC50 (Homo sapiens [13]): > 100 | Ratio IC50 (Homo sapiens [14]): > 100

COc1cccc(-c2ccc(S(=O)(=O)NC3(C)CN(C#N)C3)cc2)c1
IC50 [1]: 3.2 nM | IC50 [5]: 17.8 nM | inhibition [6]: 19% | half-life [7]: 221 min | Ratio IC50 (Homo sapiens [12]): > 100 | Ratio IC50 (Homo sapiens [13]): > 100 | Ratio IC50 (Homo sapiens [14]): > 100

N#CN1CC(OCc2ccc(Oc3ccccc3)cc2-c2ccccc2)C1
IC50 [1]: 8.5 nM

COc1cccc(-c2ccc(S(=O)(=O)N3CCC34CN(C#N)C4)cc2)c1
IC50 [1]: 2.8 nM | IC50 [5]: 10.2 nM | inhibition [6]: 14% | half-life [7]: 180 min | Ratio IC50 (Homo sapiens [12]): > 100 | Ratio IC50 (Homo sapiens [13]): > 100 | Ratio IC50 (Homo sapiens [14]): > 100

N#CN1CC(OCc2ccc(Oc3ccccc3)cc2Br)C1
IC50 [1]: 1.03 nM

C[C@H]1[C@H](NC(=O)OCCCCC2CCCCC2)C(=O)N1c1cccc(S(C)(=O)=O)c1
IC50 [15]: 6 nM

N#CN1CC(Oc2ccc(-c3ccccc3)cc2)C1
IC50 [1]: 29 nM
